Measurements reported in ChEMBL document CHEMBL4270600, “Pyrazinyl ureas revisited: 1-(3-(Benzyloxy)pyrazin-2-yl)-3-(3,4-dichlorophenyl)urea, a new blocker of Aβ-induced mPTP opening for Alzheimer's disease” (Eur J Med Chem, 2018).

Experiments:
[1] = molecular target: Peptidyl-prolyl cis-trans isomerase F, mitochondrial (Mus musculus) (UniProt Q99KR7); test: Blockade of amyloid beta (1 to 42)-induced cypD-mediated mPTP opening in mouse HT22 cells assessed as green to red fluorescence ratio at 5 uM preincubated for 10 mins followed by amyloid beta (1 to 42) addition measured at 1 hr time interval for 3 hrs by JC-1 staining based fluorescence assay (reference value: 100%); format: cell-based
Sequence of Peptidyl-prolyl cis-trans isomerase F, mitochondrial (Mus musculus) (Q99KR7 whole entry): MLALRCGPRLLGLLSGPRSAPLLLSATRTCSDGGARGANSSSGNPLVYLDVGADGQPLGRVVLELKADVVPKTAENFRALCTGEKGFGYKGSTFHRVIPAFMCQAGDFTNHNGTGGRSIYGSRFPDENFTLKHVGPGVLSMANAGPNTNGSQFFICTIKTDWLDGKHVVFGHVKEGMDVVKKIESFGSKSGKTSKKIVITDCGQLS
In short: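 HT-22 mouse hippocampal cells were grown in DMEM with 10% FBS and seeded at 30,000/well the day before. They were loaded with 7.5 μM JC-1 (final) in phenol red-free Opti-MEM for 1 h 15 min at 37 °C, then PBS-washed. Test agent at 5 μM in Opti-MEM was added for 10 min at 37 °C, then 5 μM Aβ1–42 solution. Red (ex 530/em 580) and green (ex 485/em 530) fluorescence was read hourly for 3 h. The green/red ratio was expressed as percent change normalized to vehicle control (100%), from duplicate averages.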

[2] = system: HT-22; test: Induction of mitochondrial energy production impairment in mouse HT22 cells assessed as ATP production at 5 uM after 7 hrs by luciferase reporter gene assay relative to control; format: cell-based; settings: ht-22, 7 h
In short: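 HT-22 cells were seeded at 10,000/well the day before. Test agent was added as a 10 μM solution (25 μL) without Aβ and incubated 7 h at 37 °C. Cells were PBS-washed and lysed in 1% Triton X-100/TBST, and protein was measured by BCA. Equal lysate amounts were assayed for ATP by luciferase kit. Levels were expressed relative to vehicle control, from duplicate averages.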

[3] = system: HT-22; test: Neuroprotection against amyloid beta (1 to 42)-induced deterioration of mitochondrial ATP production in mouse HT22 cells assessed as ATP recovery at 5 uM preincubated for 10 mins followed by amyloid beta (1 to 42) addition and measured after 7 hrs by luciferase reporter gene assay relative to control; format: functional
In short: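 HT-22 cells were seeded at 10,000/well the day before. Test agent was added as a 10 μM solution (25 μL) for 10 min at 37 °C, then 25 μL of 10 μM Aβ1–42 solution, followed by 7 h at 37 °C. Lysates (1% Triton X-100/TBST) were equalized by BCA protein and assayed for ATP with a luciferase kit. Vehicle control was subtracted, and percent recovery was calculated against Aβ-treated vehicle control, from duplicate averages.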

[4] = Cytotoxicity against mouse HT22 cells assessed as cell viability at 5 uM after 24 hrs by MTT assay relative to control; format: cell-based, HT-22; settings: read-out: Activity
In short: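 HT-22 cells were seeded at 5000/well and treated with 5 μM test agent for 24 h at 37 °C. MTT was added for 2 h at 37 °C. Formazan was dissolved in 10% Triton X-100 in isopropanol with 0.1 M HCl for 1 h at room temperature. Absorbance was read at 570 nm, vehicle control subtracted, and viability expressed as percent of control, from duplicate averages.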

[5] = molecular target: Voltage-gated inwardly rectifying potassium channel KCNH2 (Homo sapiens, UniProt Q12809); test: Displacement of [3H]-astemizole from human ERG expressed in HEK293 cell membranes after 1 hr by microbeta counting method
Sequence of Voltage-gated inwardly rectifying potassium channel KCNH2 (Q12809 whole entry): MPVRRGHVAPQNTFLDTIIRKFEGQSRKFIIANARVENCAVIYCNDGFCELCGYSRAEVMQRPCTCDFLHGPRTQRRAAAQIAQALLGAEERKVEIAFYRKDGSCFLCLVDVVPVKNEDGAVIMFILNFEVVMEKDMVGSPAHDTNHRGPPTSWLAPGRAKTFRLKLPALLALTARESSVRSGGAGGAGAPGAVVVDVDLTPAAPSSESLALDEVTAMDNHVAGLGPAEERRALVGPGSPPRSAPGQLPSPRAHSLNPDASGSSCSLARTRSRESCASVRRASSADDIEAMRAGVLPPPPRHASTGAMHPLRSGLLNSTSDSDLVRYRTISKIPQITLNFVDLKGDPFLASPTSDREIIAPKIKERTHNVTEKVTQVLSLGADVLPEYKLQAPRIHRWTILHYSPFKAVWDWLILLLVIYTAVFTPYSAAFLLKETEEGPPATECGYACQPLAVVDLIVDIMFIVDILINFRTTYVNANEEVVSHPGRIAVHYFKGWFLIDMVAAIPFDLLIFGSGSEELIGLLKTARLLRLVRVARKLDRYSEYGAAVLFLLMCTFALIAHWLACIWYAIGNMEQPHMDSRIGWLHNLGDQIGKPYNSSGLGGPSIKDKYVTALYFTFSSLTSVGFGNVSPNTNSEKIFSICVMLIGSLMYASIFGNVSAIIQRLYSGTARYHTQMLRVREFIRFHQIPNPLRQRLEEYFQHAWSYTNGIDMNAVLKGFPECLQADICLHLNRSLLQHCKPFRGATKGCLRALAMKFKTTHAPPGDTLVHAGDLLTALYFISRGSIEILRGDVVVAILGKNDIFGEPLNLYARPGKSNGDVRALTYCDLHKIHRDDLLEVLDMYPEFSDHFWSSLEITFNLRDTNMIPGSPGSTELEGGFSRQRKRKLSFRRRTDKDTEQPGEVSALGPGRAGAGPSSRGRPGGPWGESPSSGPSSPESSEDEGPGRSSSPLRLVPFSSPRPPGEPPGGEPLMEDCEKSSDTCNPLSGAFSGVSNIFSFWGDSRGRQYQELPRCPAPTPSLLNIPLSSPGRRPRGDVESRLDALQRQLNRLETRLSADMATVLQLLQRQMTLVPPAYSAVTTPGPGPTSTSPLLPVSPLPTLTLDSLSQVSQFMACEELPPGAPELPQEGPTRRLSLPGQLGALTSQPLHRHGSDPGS
In short: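 Radioligand binding used 2.5 µg HEK-293 membranes expressing human ERG in 50 mM Hepes pH 7.4, 60 mM KCl, 0.1% BSA, with 4 nM [³H]astemizole. Incubation was 1 h at room temperature, followed by filtration through PEI-presoaked filtermat and scintillation counting. Non-specific binding was defined with 0.1 µM astemizole. Each competitor was tested at 5–6 concentrations in duplicate tubes, with isotherms from two assays.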

| SMILES | Ratio [1] [%] | Activity [2] [%] | Activity [3] [%] | viability at 24 h, 5 µM [4] [%] | IC50 [5] [µM] |
| --- | --- | --- | --- | --- | --- |
| CC(C)(C)NC(=O)Nc1nccnc1OCc1ccccc1Cl | 28 | 55.3 |  |  |  |
| O=C(Nc1ccccc1)Nc1nccnc1OCc1ccccc1 | 44 |  |  |  |  |
| O=C(NCCCl)Nc1nccnc1OCc1cccc(Cl)c1 | 73 |  |  |  |  |
| CC(C)(C)CC(C)(C)NC(=O)Nc1nccnc1OCc1ccccc1 | 25 | 86 | -59 |  |  |
| O=C(Nc1nccnc1OCc1ccccc1)NC1CCCCCC1 | 33 | 103.4 | 45.7 | 59 |  |
| O=C(Nc1ccccc1)Nc1nccnc1OCc1cccc(Cl)c1 | 59 |  |  |  |  |
| O=C(Nc1ccccc1)Nc1nccnc1OCc1ccccc1Cl | 39 | 66.9 |  |  |  |
| CC(C)(C)CC(C)(C)NC(=O)Nc1nccnc1OCc1ccc(F)cc1 | 17 |  |  |  |  |
| CC(C)(C)NC(=O)Nc1nccnc1OCc1ccccc1 | 51 |  |  |  |  |
| CC(C)(C)NC(=O)Nc1nccnc1OCc1cccc(F)c1 | 55 |  |  |  |  |
| O=C(NCCCl)Nc1nccnc1OCc1ccccc1Cl | 72 |  |  |  |  |
| O=C(NCCN1CCNCC1)Nc1nccnc1OCc1ccccc1Cl | 37 | 70 |  |  |  |
| O=C(NCc1ccccc1)Nc1nccnc1OCc1ccccc1Cl | 33 | 96.9 | 71.3 | 84.8 |  |
| O=C(Nc1cccc(F)c1)Nc1nccnc1OCc1cccc(Cl)c1 | 50 |  |  |  |  |
| O=C(Nc1cccc(Cl)c1)Nc1nccnc1OCc1ccccc1Cl | 55 |  |  |  |  |
| CN1CCN(CCNC(=O)Nc2nccnc2OCc2cccc(Cl)c2)CC1 | 34 | 96.1 | 17.7 |  |  |
| O=C(Nc1ccccc1)Nc1nccnc1OCc1cccc(F)c1 | 30 |  |  |  |  |
| O=C(Nc1ccc(Cl)c(Cl)c1)Nc1nccnc1OCc1ccccc1 | 29 | 148.6 | 71.2 | 139 | 11.3 |
| O=C(Nc1cccc(Cl)c1)Nc1nccnc1OCc1cccc(F)c1 | 39 |  |  |  |  |
| O=C(Nc1cccc(Cl)c1)Nc1nccnc1OCc1cccc(Cl)c1 | 29 | 85.4 | -3.5 |  |  |
| CN1CCN(CCNC(=O)Nc2nccnc2OCc2ccccc2Cl)CC1 | 34 |  |  |  |  |
| CC(C)(C)CC(C)(C)NC(=O)Nc1nccnc1OCc1ccc(Cl)cc1 | 35 | 85.7 | -1.7 |  |  |
| CCNC(=O)Nc1nccnc1OCc1cccc(Cl)c1 | 60 |  |  |  |  |
| CC(C)(C)CC(C)(C)NC(=O)Nc1nccnc1OCc1cccc(F)c1 | 29 | 98.9 | 32.9 |  |  |
| NC(=O)CN1CCCC1=O [PIRACETAM] |  | 88 | 127 |  |  |
| CN1CCN(CCNC(=O)Nc2nccnc2OCc2ccccc2)CC1 | 43 | 97.2 | 0.7 |  |  |
| O=C(Nc1nccnc1OCc1ccc(Cl)cc1)Nc1cccc2ccccc12 | 60 |  |  |  |  |
| CC(C)(C)CC(C)(C)NC(=O)Nc1nccnc1OCc1ccccc1Cl | 59 |  |  |  |  |
| O=C(NCCCl)Nc1nccnc1OCc1ccccc1 | 53 |  |  |  |  |
